Measured values published in ChEMBL document CHEMBL1221275 (Bioorg Med Chem, 2010).

Columns and labels:
[1] = test system: Human immunodeficiency virus 1; experiment: Antiviral activity against HIV1 NL4-3 infected in human MT4 cells assessed as inhibition of viral replication after 4 days by p24 antigen based ELISA assay; assay type: functional, organism-based; conditions: Human immunodeficiency virus 1, NL4-3, MT4, 96 h
MT4 = experiment: Cytotoxicity against human MT4 cells after 4 days; assay type: cell-based; conditions: MT4, 96 h
In short: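 Mock-infected MT-4 cells were used. IC50 is the concentration giving 50% inhibition of cell growth. Values are averages of at least two separate experiments.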

[2] = Therapeutic index, ratio of IC50 for human MT4 cells to EC50 for HIV1 NL4-3; assay type: cell-based; conditions: read-out: TI
In short: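 TI was calculated as IC50 (growth inhibition of mock-infected MT-4 cells) divided by EC50 (inhibition of HIV-1 NL4-3 replication in MT-4 cells). Both inputs are averages of at least two separate experiments.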

| EC50 [1] | Structure (SMILES) | IC50 (MT4) | selectivity ratio [2] |
| --- | --- | --- | --- |
| 45 nM | C=C(C)[C@@H]1CC[C@]2(COC(=O)CCC(=O)OC[C@H]3O[C@@H](n4cc(C)c(=O)[nH]c4=O)C[C@@H]3N=[N+]=[N-])CC[C@]3(C)[C@H](CC[C@@H]4[C@@]5(C)CC[C@H](OC(=O)CC(C)(C)C(=O)O)C(C)(C)[C@@H]5CC[C@]43C)[C@@H]12 | 7100 nM | 158 |
| 60 nM | C=C(C)[C@@H]1CC[C@]2(COC(=O)CCCC(=O)OC[C@H]3O[C@@H](n4cc(C)c(=O)[nH]c4=O)C[C@@H]3N=[N+]=[N-])CC[C@]3(C)[C@H](CC[C@@H]4[C@@]5(C)CC[C@H](OC(=O)CC(C)(C)C(=O)O)C(C)(C)[C@@H]5CC[C@]43C)[C@@H]12 | 8700 nM | 145 |
| 98 nM | C=C(C)[C@@H]1CC[C@]2(COC(=O)CC(C)(C)C(=O)OC[C@H]3O[C@@H](n4cc(C)c(=O)[nH]c4=O)C[C@@H]3N=[N+]=[N-])CC[C@]3(C)[C@H](CC[C@@H]4[C@@]5(C)CC[C@H](OC(=O)CC(C)(C)C(=O)O)C(C)(C)[C@@H]5CC[C@]43C)[C@@H]12 | 7000 nM | 71 |
| 40 nM | C=C(C)[C@@H]1CC[C@]2(COC(=O)C(C)(C)CC(=O)OC[C@H]3O[C@@H](n4cc(C)c(=O)[nH]c4=O)C[C@@H]3N=[N+]=[N-])CC[C@]3(C)[C@H](CC[C@@H]4[C@@]5(C)CC[C@H](OC(=O)CC(C)(C)C(=O)O)C(C)(C)[C@@H]5CC[C@]43C)[C@@H]12 | 5400 nM | 135 |
| 63 nM | C=C(C)[C@@H]1CC[C@]2(COC(=O)CC(C)(C)CC(=O)OC[C@H]3O[C@@H](n4cc(C)c(=O)[nH]c4=O)C[C@@H]3N=[N+]=[N-])CC[C@]3(C)[C@H](CC[C@@H]4[C@@]5(C)CC[C@H](OC(=O)CC(C)(C)C(=O)O)C(C)(C)[C@@H]5CC[C@]43C)[C@@H]12 | 8100 nM | 129 |
| 180 nM | C=C(C)[C@@H]1CC[C@]2(COC(=O)CC(C)(C)CC(=O)OC[C@H]3O[C@@H](n4cc(C)c(=O)[nH]c4=O)C[C@@H]3N=[N+]=[N-])CC[C@]3(C)[C@H](CC[C@@H]4[C@@]5(C)CC[C@H](OC(=O)CC(C)(C)CC(=O)O)C(C)(C)[C@@H]5CC[C@]43C)[C@@H]12 | 7700 nM | 43 |
| 87 nM | Cc1cn([C@H]2C[C@H](N=[N+]=[N-])[C@@H](COC(=O)C(C)(C)CC(=O)OC[C@]34CC[C@@H](C(C)C)[C@@H]3[C@H]3CC[C@@H]5[C@@]6(C)CC[C@H](OC(=O)CC(C)(C)C(=O)O)C(C)(C)[C@@H]6CC[C@@]5(C)[C@]3(C)CC4)O2)c(=O)[nH]c1=O | 9000 nM | 103 |
| 56 nM | Cc1cn([C@H]2C[C@H](N=[N+]=[N-])[C@@H](COC(=O)CC(C)(C)C(=O)OC[C@]34CC[C@@H](C(C)C)[C@@H]3[C@H]3CC[C@@H]5[C@@]6(C)CC[C@H](OC(=O)CC(C)(C)C(=O)O)C(C)(C)[C@@H]6CC[C@@]5(C)[C@]3(C)CC4)O2)c(=O)[nH]c1=O | 7700 nM | 138 |
| 290 nM | Cc1cn([C@H]2C[C@H](N=[N+]=[N-])[C@@H](COC(=O)CC(C)(C)CC(=O)OC[C@]34CC[C@@H](C(C)C)[C@@H]3[C@H]3CC[C@@H]5[C@@]6(C)CC[C@H](OC(=O)CC(C)(C)C(=O)O)C(C)(C)[C@@H]6CC[C@@]5(C)[C@]3(C)CC4)O2)c(=O)[nH]c1=O | 9000 nM | 31 |
| 73 nM | Cc1cn([C@H]2C[C@H](N=[N+]=[N-])[C@@H](COC(=O)CC(C)(C)C(=O)OC[C@]34CC[C@@H](C(C)C)[C@@H]3[C@H]3CC[C@@H]5[C@@]6(C)CC[C@H](OC(=O)CCCC(=O)O)C(C)(C)[C@@H]6CC[C@@]5(C)[C@]3(C)CC4)O2)c(=O)[nH]c1=O | 8000 nM | 110 |
| 260 nM | Cc1cn([C@H]2C[C@H](N=[N+]=[N-])[C@@H](COC(=O)C(C)(C)CC(=O)OC[C@]34CC[C@@H](C(C)C)[C@@H]3[C@H]3CC[C@@H]5[C@@]6(C)CC[C@H](OC(=O)CCCC(=O)O)C(C)(C)[C@@H]6CC[C@@]5(C)[C@]3(C)CC4)O2)c(=O)[nH]c1=O | 7200 nM | 28 |
| 93 nM | Cc1cn([C@H]2C[C@H](N=[N+]=[N-])C(COC(=O)CCCC(=O)OC[C@]34CC[C@@H](C(C)C)[C@@H]3[C@H]3CC[C@@H]5[C@@]6(C)CC[C@H](OC(=O)CCCC(=O)O)C(C)(C)[C@@H]6CC[C@@]5(C)[C@]3(C)CC4)O2)c(=O)[nH]c1=O (some centres not stated) | 9000 nM | 97 |
| 1210 nM | Cc1cn([C@H]2C[C@H](N=[N+]=[N-])C(COC(=O)CC(C)(C)CC(=O)OC[C@]34CC[C@@H](C(C)C)[C@@H]3[C@H]3CC[C@@H]5[C@@]6(C)CC[C@H](OC(=O)CCCC(=O)O)C(C)(C)[C@@H]6CC[C@@]5(C)[C@]3(C)CC4)O2)c(=O)[nH]c1=O (some centres not stated) | 8500 nM | 7 |
| 360 nM | Cc1cn([C@H]2C[C@H](N=[N+]=[N-])C(COC(=O)CC(C)(C)CC(=O)OC[C@]34CC[C@@H](C(C)C)[C@@H]3[C@H]3CC[C@@H]5[C@@]6(C)CC[C@H](OC(=O)CC(C)(C)CC(=O)O)C(C)(C)[C@@H]6CC[C@@]5(C)[C@]3(C)CC4)O2)c(=O)[nH]c1=O (some centres not stated) | 9800 nM | 27 |
| 96 nM | C=C(C)[C@@H]1CC[C@]2(C(=O)O)CC[C@]3(C)[C@H](CC[C@@H]4[C@@]5(C)CC[C@H](OC(=O)CC(C)(C)C(=O)O)C(C)(C)[C@@H]5CC[C@]43C)[C@@H]12 [BEVIRIMAT] | > 5000 nM | > 52 |
| – | Cc1cn([C@H]2C[C@H](N=[N+]=[N-])[C@@H](CO)O2)c(=O)[nH]c1=O [ZIDOVUDINE] | > 37400 nM | – |

| Structure (SMILES) | EC50 [1] | IC50 (MT4) | selectivity ratio [2] |
| --- | --- | --- | --- |
| C=C(C)[C@@H]1CC[C@]2(COC(=O)CCC(=O)O)CC[C@]3(C)[C@H](CC[C@@H]4[C@@]5(C)CC[C@H](OC(=O)CC(C)(C)C(=O)O)C(C)(C)[C@@H]5CC[C@]43C)[C@@H]12 | 180 nM | 11300 nM | 63 |
| C=C(C)[C@@H]1CC[C@]2(COC(=O)CCCC(=O)O)CC[C@]3(C)[C@H](CC[C@@H]4[C@@]5(C)CC[C@H](OC(=O)CC(C)(C)C(=O)O)C(C)(C)[C@@H]5CC[C@]43C)[C@@H]12 | 310 nM | > 46600 nM | > 47 |
